Activity calls are given as the source filed them. No cut-off for these calls is given here.
Columns and labels:
MOLT-4 = assay: Growth inhibition of human MOLT4 cells incubated for 48 hrs by sulforhodamine B assay; type: functional; settings: MOLT-4, 48 h
Summary of the method: (§1)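 NCI full panel screen: five 10-fold dilutions (10^-4–10^-8 M). GI50 is the molar concentration giving 50% inhibition of net cell growth.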

OVCAR-3 = assay: Growth inhibition of human OVCAR3 cells incubated for 48 hrs by sulforhodamine B assay; type: functional; settings: OVCAR-3, 48 h; summary of the method: as §1
MCF7 [1] = assay: Cell cycle arrest in human MCF7 cells assessed as reduction in accumulation at G0/G1 phase at GI50 concentration after 48 hrs by propidium iodide-staining based flow cytometry; type: functional
Summary of the method: (§2)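 Cells were trypsinized, washed in cold PBS, and 1 x 10^6 cells stained with 20 µg/ml PI plus 200 µg/ml RNase for 30 min at room temperature in the dark. At least 1x 10^4 cells were analysed by flow cytometry. Mean±SD of three experiments in triplicate.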

HCC 2998 = assay: Growth inhibition of human HCC2998 cells incubated for 48 hrs by sulforhodamine B assay; type: functional; settings: HCC 2998, 48 h; summary of the method: as §1
MCF7 [2] = assay: Cell cycle arrest in human MCF7 cells assessed as reduction in accumulation at S phase at GI50 concentration after 48 hrs by propidium iodide-staining based flow cytometry; type: functional; summary of the method: as §2
SK-MEL-2 = assay: Growth inhibition of human SK-MEL-2 cells incubated for 48 hrs by sulforhodamine B assay; type: functional; settings: SK-MEL-2, 48 h
Summary of the method: (§3)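 NCI full-panel human tumour cell screen. Cells were exposed to five 10-fold dilutions from 10^-4 to 10^-8 M. GI50 is the molar concentration giving 50% inhibition of net cell growth, and a mean graph midpoint was calculated across the panel.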

HCT-116 = assay: Growth inhibition of human HCT116 cells incubated for 48 hrs by sulforhodamine B assay; type: functional; settings: HCT-116, 48 h; summary of the method: as §1
MDA-MB-468 = assay: Growth inhibition of human MDA-MB-468 cells incubated for 48 hrs by sulforhodamine B assay; type: functional; settings: MDA-MB-468, 48 h; summary of the method: as §1
[3] = tested on: Panel NCI-60 (60 carcinoma cell lines); assay: Growth inhibition of human NCI60 cells at 10^-5 M incubated for 48 hrs by sulforhodamine B assay; type: functional, cell-based
SK-MEL-5 = assay: Growth inhibition of human SK-MEL-5 cells incubated for 48 hrs by sulforhodamine B assay; type: functional; settings: SK-MEL-5, 48 h; summary of the method: as §3
IGROV-1 = assay: Growth inhibition of human IGROV1 cells incubated for 48 hrs by sulforhodamine B assay; type: functional; settings: IGROV-1, 48 h; summary of the method: as §1
CCRF-CEM = assay: Growth inhibition of human CCRF-CEM cells incubated for 48 hrs by sulforhodamine B assay; type: functional; summary of the method: as §1
OVCAR-4 = assay: Growth inhibition of human OVCAR4 cells incubated for 48 hrs by sulforhodamine B assay; type: functional; settings: OVCAR-4, 48 h; summary of the method: as §1
SF-539 = assay: Growth inhibition of human SF539 cells incubated for 48 hrs by sulforhodamine B assay; type: functional; settings: SF-539, 48 h; summary of the method: as §1
Caco-2 = assay: Cytotoxicity against human Caco2 cells assessed as reduction in cell survival at 25 to 100 uM after 72 hrs by MTT assay; type: cell-based; settings: caco-2, 72 h
Summary of the method: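 Caco-2 cells, differentiated 15 days post-confluence, seeded at 2 x 10^4 cells/well and treated 72 h with 5–100 µM compound. MTT added (5 mg/mL in FBS-free medium), 2 h at 37 °C, formazan dissolved in DMSO, absorbance at 570 nm. Viability relative to vehicle control (100%); LC50 taken from the viability-concentration plot. At least three experiments in triplicate.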

KM12 = assay: Growth inhibition of human KM12 cells incubated for 48 hrs by sulforhodamine B assay; type: functional; settings: KM12, 48 h; summary of the method: as §1
RPMI-8226 = assay: Growth inhibition of human RPMI8226 cells incubated for 48 hrs by sulforhodamine B assay; type: functional; settings: RPMI-8226, 48 h; summary of the method: as §1
786-0 = assay: Growth inhibition of human 786-0 cells incubated for 48 hrs by sulforhodamine B assay; type: functional; settings: 786-0, 48 h; summary of the method: as §1
SR = assay: Growth inhibition of human SR cells incubated for 48 hrs by sulforhodamine B assay; type: functional; summary of the method: as §3
SNB-19 = assay: Growth inhibition of human SNB19 cells incubated for 48 hrs by sulforhodamine B assay; type: functional; settings: SNB-19, 48 h; summary of the method: as §3
SF-268 = assay: Growth inhibition of human SF268 cells incubated for 48 hrs by sulforhodamine B assay; type: functional; settings: SF-268, 48 h; summary of the method: as §1
HT-29 = assay: Growth inhibition of human HT-29 cells incubated for 48 hrs by sulforhodamine B assay; type: functional; settings: HT-29, 48 h; summary of the method: as §1
K562 = assay: Growth inhibition of human K562 cells incubated for 48 hrs by sulforhodamine B assay; type: functional; settings: K562, 48 h; summary of the method: as §1
RXF 393 = assay: Growth inhibition of human RXF393 cells incubated for 48 hrs by sulforhodamine B assay; type: functional; settings: RXF 393, 48 h; summary of the method: as §1
SNB-75 = assay: Growth inhibition of human SNB75 cells incubated for 48 hrs by sulforhodamine B assay; type: functional; settings: SNB-75, 48 h; summary of the method: as §3
DU-145 = assay: Growth inhibition of human DU145 cells incubated for 48 hrs by sulforhodamine B assay; type: functional; settings: DU-145, 48 h; summary of the method: as §1
UO-31 = assay: Growth inhibition of human UO31 cells incubated for 48 hrs by sulforhodamine B assay; type: functional; settings: UO-31, 48 h; summary of the method: as §3
SK-MEL-28 = assay: Growth inhibition of human SK-MEL-28 cells incubated for 48 hrs by sulforhodamine B assay; type: functional; settings: SK-MEL-28, 48 h; summary of the method: as §3
Malme-3M = assay: Growth inhibition of human MALME-3M cells incubated for 48 hrs by sulforhodamine B assay; type: functional; summary of the method: as §1
EKVX = assay: Growth inhibition of human EKVX cells incubated for 48 hrs by sulforhodamine B assay; type: functional; summary of the method: as §1
HOP-92 = assay: Growth inhibition of human HOP92 cells incubated for 48 hrs by sulforhodamine B assay; type: functional; settings: HOP-92, 48 h; summary of the method: as §1
UACC-62 = assay: Growth inhibition of human UACC62 cells incubated for 48 hrs by sulforhodamine B assay; type: functional; settings: UACC-62, 48 h; summary of the method: as §3
MCF7 [4] = assay: Induction of apoptosis in human MCF7 cells assessed as viable cells at 2 x 10^-6 M after 72 hrs by Annexin V/propidium iodide double staining-based flow cytometry (reference value: 98.9%); type: functional; settings: MCF7, 72 h, read-out: Activity
Summary of the method: (§4)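 MCF-7 cells were grown in RPMI with 10% FBS, 2 mM L-glutamine and antibiotics at 37 °C in 5% CO2. They were seeded at 2.0 x 10^5 cells/cm2 in triplicate, left to adhere overnight, then treated for 72 h; DMSO 0.1% served as vehicle. Trypsinised cells at 2.0 x 10^5/mL were stained with annexin V-FITC and PI for 15 min at room temperature in the dark. At least 1.0 x 10^4 cells were gated into viable, early apoptotic, late apoptotic and necrotic quadrants.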

MCF7 [5] = assay: Cell cycle arrest in human MCF7 cells assessed as accumulation at G0/G1 phase at GI50 concentration after 48 hrs by propidium iodide-staining based flow cytometry (reference value: 63.5%); type: functional; summary of the method: as §2
MCF7 [6] = assay: Induction of apoptosis in human MCF7 cells assessed as early apoptotic cells at 2 x 10^-6 M after 72 hrs by Annexin V/propidium iodide double staining-based flow cytometry (reference value: 1%); type: functional; summary of the method: as §4

Row | SMILES | GI50 (OVCAR-3) [µM] | GI50 (HCC 2998) [µM] | GI50 (SK-MEL-2) [µM] | GI50 (HCT-116) [µM] | GI50 (MDA-MB-468) [µM] | growth inhibition (GI) [3] | GI50 (SK-MEL-5) [µM] | GI50 (IGROV-1) [µM] | GI50 (OVCAR-4) [µM] | GI50 (SF-539) [µM] | Activity (Caco-2) | GI50 (KM12) [µM] | GI50 (786-0) [µM] | GI50 (SR) [µM] | GI50 (SNB-19) [µM] | GI50 (HT-29) [µM] | GI50 (K562) [µM] | GI50 (RXF 393) [µM] | GI50 (SNB-75) [µM] | GI50 (UO-31) [µM] | also measured
1 | COCCn1cc(-c2nc(-c3c[nH]c4ncccc34)cs2)c2cc(OC)ccc21 | 4.66 | 4.81 | 3.56 | 4.55 | 0.03 | Active | 5.53 | 0.55 | 0.03 | 3.99 | Non-Toxic | 0.16 | 3.44 | 1.28 | 9.71 | 4.31 | 4.79 | 1.18 | 1.1 | 2.31 | GI50 (MOLT-4): 6.02 µM; Activity (MCF7 [1]): Active; Activity (MCF7 [2]): Active; GI50 (CCRF-CEM): 6.7 µM; GI50 (RPMI-8226): 7.09 µM; GI50 (SF-268): 4.42 µM; GI50 (DU-145): 4.28 µM; GI50 (SK-MEL-28): 7.39 µM; GI50 (Malme-3M): 12.6 µM; GI50 (EKVX): 0.07 µM; GI50 (HOP-92): 0.99 µM; GI50 (UACC-62): 5.98 µM
2 | COCCn1cc(-c2csc(-c3c[nH]c4ccc(Br)cc34)n2)c2cccnc21 | 3.9 | 3.8 | 6.82 | 3.84 | 2.34 | Active | 3.24 | 4.06 | 2.74 | 7.34 | Toxic | 2.74 | 4.03 | 3.25 | 12.2 | 3.36 | 3.6 | 3.3 | 4.72 | 3.1 | GI50 (MOLT-4): 3.87 µM; viability at 2 µM (MCF7 [4]): 63.6%; Activity (MCF7 [5]): 9%; GI50 (RPMI-8226): 5.14 µM; Activity (MCF7 [6]): 36.3%; GI50 (SK-MEL-28): 4.79 µM; GI50 (Malme-3M): 3.66 µM; GI50 (EKVX): 2.05 µM; GI50 (HOP-92): 4.39 µM; GI50 (UACC-62): 4.2 µM
3 | COCCn1cc(-c2csc(-c3c[nH]c4ccccc34)n2)c2cccnc21 | 2.94 | 4.08 | 7.38 | 3.63 | 0.97 | Active | 3.22 | 2.53 | 1.76 | 5.91 | Toxic | 0.76 | 6.25 | 3.02 | 16.2 | 3.19 | 2.8 | 5.76 | 1.43 | 4.15 | Activity (MCF7 [1]): Active; Activity (MCF7 [2]): Active; viability at 2 µM (MCF7 [4]): 53.4%; GI50 (CCRF-CEM): > 100 µM; Activity (MCF7 [6]): 46.5%; GI50 (SF-268): 6.98 µM; GI50 (DU-145): 15.4 µM; GI50 (SK-MEL-28): 8.19 µM; GI50 (Malme-3M): 3.58 µM; GI50 (EKVX): 2 µM; GI50 (HOP-92): 14.9 µM; GI50 (UACC-62): 4.58 µM
4 | COCCn1cc(-c2csc(-c3c[nH]c4ccc(F)cc34)n2)c2cccnc21 | 3.34 | 4.54 | 3.89 | 3.77 | 2.44 | Active | 2.69 | 3.49 | 2.59 | 8.86 | Toxic | 1.77 | 5.12 | 3.24 | 98 | 2.9 | 2.12 | 5.91 | 2.97 | 4.41 | GI50 (MOLT-4): 5.56 µM; Activity (MCF7 [1]): Active; Activity (MCF7 [2]): Active; viability at 2 µM (MCF7 [4]): 70.7%; Activity (MCF7 [6]): 29.2%; GI50 (SF-268): 7.67 µM; GI50 (DU-145): 18.8 µM; GI50 (SK-MEL-28): 7.72 µM; GI50 (Malme-3M): 4.54 µM; GI50 (EKVX): 1.98 µM; GI50 (HOP-92): 6.29 µM; GI50 (UACC-62): 6.78 µM

— ChEMBL document CHEMBL4190252, “Synthesis, antitumor activity and CDK1 inhibiton of new thiazole nortopsentin analogues” (Eur J Med Chem, 2017)
